Assay outcomes as filed in PubChem BioAssay.
Sampled rows, rich in hits. Any-hit rate of the full collection: about 29%.
E coli WT exp – growth inhibitors of wild-type E. coli, primary screen, strain BW25113, expanded library, OD600 | 98,000 tested, 0.15% active | OD600 absorbance | growth inhibition, % at 100 µM | AID 710, 2007;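 active means growth inhibition above about 50% at one test dose, limit read from the data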;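 further: growth measured after 20 h incubation at 37 °C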
CYP2C9 inhib – blockers of cytochrome P450 2C9 activity – biochemical, luminescence, ADME assay, primary screen | CYP2C9 Supersomes, luciferin-H conversion | inhibition, % at 5 µM | 96,000 tested, 20% active;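 active means blocking of liver enzyme CYP2C9 beyond about 50% at 5 µM, limit read from the data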
Target sequence (P11712 whole entry, looked up): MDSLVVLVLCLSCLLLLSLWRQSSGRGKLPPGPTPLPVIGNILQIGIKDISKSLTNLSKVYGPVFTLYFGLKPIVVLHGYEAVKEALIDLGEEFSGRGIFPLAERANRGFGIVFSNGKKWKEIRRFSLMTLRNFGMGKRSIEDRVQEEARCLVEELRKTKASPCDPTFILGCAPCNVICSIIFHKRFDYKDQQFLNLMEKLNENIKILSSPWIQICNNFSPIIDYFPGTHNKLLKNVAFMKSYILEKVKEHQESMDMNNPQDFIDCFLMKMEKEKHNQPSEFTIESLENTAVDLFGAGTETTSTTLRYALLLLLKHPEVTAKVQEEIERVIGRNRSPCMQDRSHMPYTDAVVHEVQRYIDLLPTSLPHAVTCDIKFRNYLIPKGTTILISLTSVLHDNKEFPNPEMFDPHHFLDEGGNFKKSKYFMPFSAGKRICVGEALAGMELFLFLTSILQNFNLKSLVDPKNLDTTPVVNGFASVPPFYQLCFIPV
CYP2C19 activ – human CYP2C19 activators, primary screen, biochemical, luminescence; Cytochrome P450 2C19 (Homo sapiens), P33261; recombinant CYP2C19, luciferin-H EGE luminescence; hits give high values; 0 = fully inhibited enzyme, 1 = untreated enzyme; activation factor at 5 µM; 96,000 tested, under 10 active; AID 1025, 2008;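 active means activation factor of at least 2 at 5 µM in the primary screen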
CYP2C19 inhib – blockers of cytochrome P450 2C19 activity – biochemical, luminescence, ADME assay, primary screen; 96,000 tested, 21% active; AID 778, 2007; CYP2C19 Supersomes, luciferin-H EGE luminescence, 30 min; inhibition, % at 5 µM; P33261;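 active means CYP2C19 inhibition above a set limit at 5 µM in the primary screen, cut at about 50% in these data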
CYP2C9 activ – human CYP2C9 activators, primary screen, biochemical, luminescence; 96,000 tested, 1.4% active; recombinant CYP2C9, luciferin-H conversion; hits give high values; factor 1 = untreated enzyme, 0 = blocked; Cytochrome P450 2C9 (Homo sapiens), P11712; activation factor at 5 µM;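 active means activation factor of 2 or more for CYP2C9 at a 5 µM dose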
tolC growth inh – growth inhibitors of E. coli tolC mutant, primary screen, strain BW25113 ΔtolC::kan, 384-well | OD615 | growth inhibition, % at 10 µM (by protocol) | 65,000 tested, 2.2% active | AID 573, 2007;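 active means growth inhibition at or above a cutoff equal to the mean over every tested compound plus 3 SD, cut at about 60% in these data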;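 further: growth measured after 20 h incubation at 37 °C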
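test system = E. coli BW25113 ΔtolC::kan bacteria | medium = LB with kanamycin 50 µg/mL | signal = OD at 615 nm | schedule = 37 °C, 20 h exposure | evaluation = % inhibition of E. coli growth | compound dosing = one dose of 10 µM final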
Of the large screens only hits and unclear results are named; the others gave an inactive call.

Cc1ccc2cc(C#N)c(NCCNC(=O)C3CC3)nc2c1C	CYP2C9 inhib 64.3
Cc1ccc(NC(=O)CSc2n[nH]c(-c3ccncc3)n2)cc1C	CYP2C9 inhib 96.7, CYP2C19 inhib 62.8
CCCn1c(SCC(=O)NC(C)(C)C)nnc1C(C)C	none
COc1ccc(C2=CC(c3ccc(Cl)cc3)n3cnnc3N2)cc1OC (stereo not given)	none
CC1(C(=O)O)CCC(C(=O)NC2CCCCCC2)C1(C)C (stereo not given)	none
O=C(NCC1CCS(=O)(=O)C1)NCC1CCS(=O)(=O)C1 (stereo not given)	none
COc1ccc2oc(C(=O)C3CC3)c(NC(=O)CCCN3C(=O)c4ccccc4C3=O)c2c1	none (no result: E coli WT exp, CYP2C9 inhib, CYP2C19 activ, CYP2C19 inhib, CYP2C9 activ)
Cc1ccc(N(CC(=O)O)S(C)(=O)=O)cc1Cl	none
CCCCN(C(=O)NC(=O)Nc1ccccc1OC)S(C)(=O)=O	none
c1ccc2oc(-c3ccc(Nc4nc(N5CCCCC5)nc(N5CCOCC5)n4)cc3)nc2c1	none (no result: tolC growth inh)
O=C(NCCC1=CCCCC1)C1CCCN(S(=O)(=O)c2ccc(F)cc2)C1 (stereo not given)	none
O=C(O)C1CCCCC1C(=O)Nc1cccc(Cl)c1Cl (stereo not given)	none (no result: tolC growth inh)
Cc1nnc(NC(=O)COc2ccc3c(C)cc(=O)oc3c2)s1	CYP2C9 inhib 73 (no result: tolC growth inh)
COc1ccc(-c2cc3nc4n(c(=O)c3s2)CCC4)cc1	CYP2C9 inhib 51.1, CYP2C19 inhib 70.1
CCCn1c(=O)c(C(=O)Nc2nnc(C)s2)c(O)c2ccccc21	tolC growth inh 80 (no result: E coli WT exp, CYP2C9 inhib, CYP2C19 activ, CYP2C19 inhib, CYP2C9 activ)
O=C(Cn1cnc2c(nnn2Cc2ccccc2)c1=O)NCC1CCCO1 (stereo not given)	none
CC1CCCN(C(=O)c2ccc3c(c2NCCO)C(=O)c2ccccc2C3=O)C1 (stereo not given)	CYP2C19 inhib 58.9 (no result: tolC growth inh)
COc1cc(S(=O)(=O)N2CCCCC2)ccc1NC(=O)c1ccc(F)cc1	none
O=C(O)CCC(=O)Nc1ccc(OCC(=O)O)cc1	none (no result: tolC growth inh)
COc1ccc(C(=O)NCC(c2cccnc2)N2CCN(c3ccc(F)cc3)CC2)cc1OC (stereo not given)	none (no result: CYP2C9 inhib, CYP2C19 activ, CYP2C19 inhib, CYP2C9 activ)
CCC(=O)c1cn(CC(=O)NCC2CCCO2)c2ccccc12 (stereo not given)	none
Fc1ccc(CSc2nc3ccccc3[nH]2)cc1	CYP2C9 inhib 56, CYP2C19 inhib 93 (no result: tolC growth inh)
Nc1c(C(=O)NCc2ccc3c(c2)OCO3)nnn1-c1ccc(OC(F)(F)F)cc1	none (no result: tolC growth inh)
O=C(O)C1(c2cccc(Cl)c2)CCC1	none
COC(=O)c1sccc1NS(=O)(=O)c1ccc(OC)cc1	none
COc1ccc(Cl)cc1NC(=O)c1cnc2sccn2c1=O	CYP2C9 activ 2.1
O=C1C(Cl)=C(NCCc2ccccc2)C(=O)N1CCc1ccccc1	none (no result: tolC growth inh)
N=C1C(c2nc3ccccc3[nH]2)=C(O)CN1c1ccc(CC(=O)O)cc1	none (no result: tolC growth inh)
COCc1ccc2oc(C(=O)O)cc2c1	none
O=C(CCN1CCc2ccccc2C1)Nc1ccc(F)cc1	CYP2C19 inhib 61
C=CCNC(=O)NC(=O)COC(=O)CCCSc1nc2ccccc2[nH]1	none
Cc1cccc(OCc2nnc(SCC(=O)N3CCc4ccccc43)n2C)c1	none
COc1ccc(-c2nnc3ccc(SCC(=O)N4CCN(c5ccccc5)CC4)nn23)cc1OC	none (no result: E coli WT exp, CYP2C9 inhib, CYP2C19 activ, CYP2C19 inhib, CYP2C9 activ)
COC(=O)c1[nH]c2ccc(C)cc2c1NS(=O)(=O)c1ccc(F)c(C)c1	CYP2C9 inhib 52.1, CYP2C19 inhib 75.5, tolC growth inh 96.5
Cc1cccc(C)c1NC(=O)CSc1nnc(-c2ccoc2C)n1CCc1ccccc1	CYP2C9 inhib 68, CYP2C19 inhib 70
CCN(CC)C(=O)CSc1nc(O)cc(=O)n1CC	none
COc1ccc(N2CCN(C(CNC(=O)c3ccc4c(c3)OCO4)c3cccnc3)CC2)cc1 (stereo not given)	none
Cc1cc(OCc2nn[nH]n2)c2c(C)c(Cc3ccccc3)c(=O)oc2c1	CYP2C9 inhib 98, CYP2C19 inhib 80
c1cncc(Nc2nc(-c3ccncc3)cs2)c1	CYP2C9 inhib 52.5, CYP2C19 inhib 50.6
CCCCCN(C(=O)NC(=O)Nc1nncs1)S(C)(=O)=O	CYP2C9 inhib 61
CCCn1cnc2cc(NCc3cccc(OC)c3O)ccc21	CYP2C9 inhib 58.4, CYP2C19 inhib 86.5
Cn1c(OCc2ccc3c(c2)OCO3)nc2c1c(=O)n(Cc1cccc(Cl)c1)c(=O)n2C	none (no result: E coli WT exp, CYP2C9 inhib, CYP2C19 activ, CYP2C19 inhib, CYP2C9 activ)
O=C(NCCCn1ccnc1)C(F)(F)C(F)(F)C(=O)NCCCn1ccnc1	CYP2C9 inhib 98
CC(C)Cn1c(=O)c(C(=O)Nc2ccncc2)c(O)c2ccccc21	tolC growth inh 96 (no result: E coli WT exp, CYP2C9 inhib, CYP2C19 activ, CYP2C19 inhib, CYP2C9 activ)
COC(=O)c1cn(-c2ccc(Cl)cc2)c(=O)c2ccccc12	CYP2C9 inhib 74, CYP2C19 inhib 69 (no result: tolC growth inh)
CCCn1c(CN2CCN(C)CC2)nc2ccccc21	none (no result: tolC growth inh)
CCC(=O)Nc1c(C#N)c2nc3ccccc3nc2n1-c1ccc(C)cc1	none (no result: E coli WT exp, CYP2C9 inhib, CYP2C19 activ, CYP2C19 inhib, CYP2C9 activ)
CCc1ccccc1NC(=O)CN(C)Cc1nc(N)nc(Nc2ccccc2C)n1	CYP2C19 inhib 68.1
CCC1CCCCN1Cc1nc2c(c(=O)n(C)c(=O)n2C)n1Cc1cccc2ccccc12 (stereo not given)	none (no result: E coli WT exp)
Clc1ccc(Sc2cc(Cl)c(-c3ccccc3)nn2)cc1	CYP2C9 inhib 66, CYP2C19 inhib 55 (no result: tolC growth inh)
C=CCCC(=O)Nc1nc(C)c(-c2csc(Nc3cc(OC)ccc3OC)n2)s1	CYP2C9 inhib 51.6 (no result: tolC growth inh)
Oc1ccccc1/C=N/Nc1nccnc1Cl	CYP2C19 inhib 72 (no result: tolC growth inh)
COc1ccc(CCNC(=O)NC2CCCCC2)cc1OC	CYP2C19 inhib 82
CCOC(=O)c1sc(NC(=O)CN(CC(C)C)CC(C)C)c(C(=O)OCC)c1C	CYP2C9 inhib 62 (no result: tolC growth inh)
COc1ccc(Br)cc1C(=O)NCc1cccnc1	CYP2C19 inhib 56
Cc1cc(=O)oc2cc(OCC(=O)OCc3nnc(-c4ccccc4)o3)ccc12	none
O=S(=O)(Nc1ccc2c(c1)OCO2)c1ccc(Br)s1	CYP2C9 inhib 96, CYP2C19 inhib 78
CCN(CC)S(=O)(=O)c1ccc(Nc2nc3ccccc3n3nnnc23)cc1	CYP2C9 inhib 63.1
CCCn1cnc2cc(NCc3ccccn3)ccc21	none
O=C(Nc1ccccc1C(=O)O)c1ccc(Cl)c(S(=O)(=O)N2CCOCC2)c1	CYP2C9 inhib 75
Cc1cc(N2CCN(C/C=C/c3ccccc3)CC2)n2ncnc2n1	CYP2C9 inhib 51.7
CSc1nnc(N(CCC#N)CCC#N)s1	none
Fc1cccc(C[n+]2csc3ccccc32)c1	CYP2C9 inhib 62 (no result: tolC growth inh)
